Measured values: ChEMBL document CHEMBL2331334, “Hybrid furoxanyl N-acylhydrazone derivatives as hits for the development of neglected diseases drug candidates” (Eur J Med Chem, 2013)
pIC50: −log10 of the molar value. Values after ≈ are worked out from the molar mass of the structure shown.

How the values were obtained:
[1] = tested on: Mycobacterium tuberculosis; test: Antimycobacterial activity against Mycobacterium tuberculosis H37Rv assessed as growth inhibition after 5 days by MTT assay; type: functional; settings: 120 h
Outline: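 MTB inoculum made from 20–30-day slant growth in Tween 80/0.2% BSA, adjusted to McFarland No. 1, then diluted in 7H9GC broth (Middlebrook 7H9, glycerol, Casitone, OADC). Final inoculum about 1.2 × 10^6 CFU/mL. Compounds taken from DMSO stock to final 0.4–25 in broth, with a DMSO control. Plates run 5 days at 37 °C, then tetrazolium (MTT)–Tween 80 added for a further 24 h at 37 °C. Read-out is MIC.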

[2] = Cytotoxicity against mouse J774.1 cells assessed as cell viability after 48 hrs by MTT assay; type: cell-based; settings: J774.1, 48 h
Outline: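 J774.1 macrophages in DMEM with 4 mM L-glutamine and 10% heat-inactivated FCS, 5×10^4 cells/well, attached 48 h at 37 °C, 5% CO2. Exposed 48 h to compounds (12.5–400.0 µM) or vehicle. MTT 0.1 mg/mL final, 3 h at 37 °C; formazan dissolved in DMSO/glycine buffer pH 10.5, A560. IC50 by linear regression versus solvent control.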

[3] = Selectivity index, ratio of IC50 for mouse J774.1 cells to IC50 for axenic amastigote stage of Leishmania amazonensis MHOM/BR/76/LTB-012; type: toxicity; settings: read-out: Ratio IC50
[4] = tested on: Leishmania amazonensis; test: Leishmanicidal activity against axenic amastigote stage of Leishmania amazonensis MHOM/BR/76/LTB-012 assessed as growth inhibition after 72 hrs by MTT assay; type: functional, organism-based; settings: MHOM/BR/76/LTB-012, 72 h
Outline: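 L. amazonensis axenic amastigotes (MHOM/BR/76/LTB-012), weekly passages in MAA/20 at 32 °C, 5% CO2. Seeded in 96-well plates; compounds in DMSO at 100 to 1 final, 72 h. MTT added for 4 h, stopped with 50% isopropanol–10% SDS, 30 min agitation at room temperature, A570. Triplicate; % inhibition versus control, IC50 from several concentrations.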

[5] = Selectivity index, ratio of IC50 for mouse J774.1 cells to IC50 for amastigote stage of Trypanosoma cruzi Tulahuen C4; type: toxicity; settings: read-out: Ratio IC50
[6] = tested on: Salmonella typhimurium; test: Mutagenicity in Salmonella typhimurium TA98 at 6.2 to 500 ug/plate in presence of S9 fraction; type: toxicity, organism-based; settings: salmonella enterica subsp. enterica serovar typhimurium
Outline: (§1)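 Direct plate incorporation with S. typhimurium TA98 on minimal glucose agar (Vogel-Bonner E, 40% glucose). Compounds in DMSO assayed in triplicate at doses starting from the highest non-toxic dose, with or without Aroclor-treated mouse liver S9. Controls: DMSO, 4-nitro-o-phenylenediamine (−S9), 2-aminofluorene (+S9). Revertants counted manually; mutagenic if ≥2× negative control at two consecutive doses.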

[7] = tested on: Trypanosoma cruzi; test: Trypanosomicidal activity against amastigote stage of Trypanosoma cruzi Tulahuen C4 transfected with beta-D-galactosidase infected in african green monkey Vero cells assessed as growth inhibition incubated 5 days prior to beta-D-galactopyranoside addition measured after 4 to 5 hrs by colorimetric assay; type: functional, organism-based
Outline: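 VERO monolayer in phenol red-free RPMI 1640 with 10% FCS, infected with 5×10^4 LacZ-transfected Tulahuen C4 trypomastigotes/well, 24 h at 37 °C, 5% CO2. Compounds added for 5 days. CPRG substrate added, 4–5 h at 37 °C, A570. Actives (>50% inhibition) retested in duplicate at 10.0–0.16; IC50 by logarithmic regression versus untreated control.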

[8] = Selectivity index, ratio of IC50 for mouse J774.1 cells to MIC for Mycobacterium tuberculosis H37Rv; type: functional
Outline: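 Cytotoxicity: J774.1 macrophages in DMEM with 4 mM L-glutamine and 10% heat-inactivated FCS, seeded at 5 × 10^4/well, attached 48 h at 37 °C, 5% CO2. Exposed 48 h to 12.5–400.0 µM compound or vehicle. MTT at 0.1 mg/mL final for 3 h, formazan dissolved in DMSO/glycine buffer pH 10.5, A560 read. IC50 by linear regression, divided by the MIC against the same MTB strain.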

[9] = tested on: Salmonella typhimurium; test: Mutagenicity in Salmonella typhimurium TA98 at 6.2 to 500 ug/plate in absence of S9 fraction; type: toxicity, organism-based; settings: salmonella enterica subsp. enterica serovar typhimurium; outline: as §1
[10] = Ratio of compound IC50 to amphotericin B IC50 for mouse J774.1 cells; type: ADME; settings: read-out: Ratio IC50
[11] = tested on: Trypanosoma cruzi; test: Trypanosomicidal activity against axenic epimastigote stage of Trypanosoma cruzi Tulahuen 2 assessed as growth inhibition; type: functional, organism-based
Outline: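 Tulahuen 2 epimastigotes grown axenically at 28 °C in BHI-tryptose with 5% FCS, harvested late log phase, 3×10^6/mL in 24-well plates. Compound added from DMSO stock (≤1% DMSO). Growth as A590 at day 0 and day 5; % inhibition from blank-corrected absorbances; ID50 = concentration halving absorbance relative to untreated controls.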

[12] = tested on: Salmonella typhimurium; test: Mutagenicity in Salmonella typhimurium TA98 at 20 ug/plate in absence of S9 fraction; type: toxicity, organism-based; settings: salmonella enterica subsp. enterica serovar typhimurium
Outline: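 TA98 direct plate incorporation on minimal glucose agar (Vogel-Bonner E, 40% glucose), without S9. Compounds in DMSO were run in triplicate, highest dose nontoxic to bacteria. 4-nitro-o-phenylenediamine (20.0 per plate) was the positive control and DMSO the negative. Revertants were counted manually. Mutagenic meant at least double the negative-control revertants at two consecutive doses. Values are means of two independent experiments.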

[13] = Aqueous stability of the compound in KCl.HCl buffer at pH 2 at 1 mM after 24 hrs by spectrophotometric analysis; type: physicochemical; settings: pH 2, 24 h, 1000 µM
Outline: (§2)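 Compound from DMSO stock, 1 mM final in aqueous buffer (KCl·HCl pH 2, acetate pH 5, Tris·HCl pH 7.4 or 8.3), incubated 37 °C for 24 h. Absorbance spectrum 250–450 nm compared with a freshly prepared, unincubated solution. TLC of ethyl acetate extracts to confirm or exclude decomposition products.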

[14] = Aqueous stability of the compound in Tris.HCl buffer at pH 8.3 at 1 mM after 24 hrs by spectrophotometric analysis; type: physicochemical; settings: pH 8.3, 24 h, 1000 µM; outline: as §2
[15] = Aqueous stability of the compound in acetate buffer at pH 5 at 1 mM after 24 hrs by spectrophotometric analysis; type: physicochemical; settings: pH 5, 24 h, 1000 µM; outline: as §2
[16] = Aqueous stability of the compound in Tris.HCl buffer at pH 7.4 at 1 mM after 24 hrs by spectrophotometric analysis; type: physicochemical; settings: pH 7.4, 24 h, 1000 µM; outline: as §2
[17] = tested on: Plasma; test: Metabolic stability in human plasma at pH 3 at 40 uM after 3 hrs; type: ADME, cell-free; settings: pH 3, 3 h
[18] = Selectivity index, ratio of IC50 for african green monkey Vero cells to IC50 for amastigote stage of Trypanosoma cruzi Tulahuen C4; type: toxicity, cell-based; settings: read-out: Ratio IC50
[19] = tested on: Salmonella typhimurium; test: Mutagenicity in Salmonella typhimurium TA98 at 3.1 to 250 ug/plate in presence of S9 fraction; type: toxicity, organism-based; settings: salmonella enterica subsp. enterica serovar typhimurium; outline: as §1
[20] = tested on: Salmonella typhimurium; test: Mutagenicity in Salmonella typhimurium TA98 at 3.1 to 250 ug/plate in absence of S9 fraction; type: toxicity, organism-based; settings: salmonella enterica subsp. enterica serovar typhimurium; outline: as §1

## COc1ccc(/C=N/NC(=O)c2no[n+]([O-])c2C)cc1O
[1]
  MIC: > 85.6 µM
[2]
  pIC50: < 3.40
[3]
  selectivity ratio: > 48
[4]
  pIC50: 5.08

## O=C(N/N=C/c1ccc2no[n+]([O-])c2c1)c1ccc2c(c1)OCO2
[1]
  MIC: > 76.7 µM
[5]
  selectivity ratio: < 5
[2]
  pIC50: 3.76
[6]
  Activity: Non-toxic
[7]
  pIC50: < 4.55
[3]
  selectivity ratio: 134
[8]
  Selectivity Index: <2
[9]
  Activity: Non-toxic
[10]
  selectivity ratio: 28.5
[4]
  pIC50: 5.89
[11]
  pIC50: 4.30

## Nc1ccc([N+](=O)[O-])cc1N
[12]
  Activity: Toxic

## Cc1c(/C=N/NC(=O)c2ccc3c(c2)OCO3)no[n+]1[O-]
[1]
  MIC: > 86.2 µM
[5]
  selectivity ratio: < 1.5
[2]
  pIC50: 3.88
[7]
  pIC50: < 4.46
[3]
  selectivity ratio: 40
[8]
  Selectivity Index: <1.5
[4]
  pIC50: 5.48
[11]
  pIC50: < 3.82

## Cc1c(C(=O)N/N=C/c2ccc([N+](=O)[O-])cc2)no[n+]1[O-]
[1]
  MIC: > 85.9 µM
[2]
  pIC50: < 3.52
[7]
  pIC50: < 4.46
[3]
  selectivity ratio: > 38
[4]
  pIC50: 5.10
[11]
  pIC50: < 3.82

## Cc1nc2ccccn2c1C(=O)NN
[7]
  pIC50: < 4.28
[3]
  selectivity ratio: > 13
[4]
  pIC50: 4.53
[11]
  pIC50: < 3.82

## O=C(N/N=C/c1ccc2no[n+]([O-])c2c1)c1cnn(-c2ccccc2)c1
[1]
  MIC: > 17.9 µM
[2]
  pIC50: 4.43
[7]
  pIC50: < 4.51
[3]
  selectivity ratio: 27
[8]
  Selectivity Index: <2
[10]
  selectivity ratio: 5
[4]
  pIC50: 5.85
[11]
  pIC50: 4.53

## Cc1c(/C=N/NC(=O)c2ccncc2)no[n+]1[O-]
[1]
  MIC: 1.6 µM (≈ 0.396 µg/mL)
[13]
  Stability: Stable
[2]
  pIC50: < 3.40
[14]
  Stability: Stable
[6]
  Activity: Non-toxic
[7]
  pIC50: < 4.39
[15]
  Stability: Stable
[16]
  Stability: Stable
[3]
  selectivity ratio: > 16
[8]
  Selectivity Index: >250
[9]
  Activity: Non-toxic
[17]
  Stability: Stable
[4]
  pIC50: 4.60
[11]
  pIC50: < 3.52

## CC1CS(=O)(=O)CCN1/N=C/c1ccc([N+](=O)[O-])o1 (stereo not given) [NIFURTIMOX]
[5]
  selectivity ratio: 27
[7]
  pIC50: 4.98
[18]
  selectivity ratio: 7.7

## O=C(N/N=C/c1ccc2no[n+]([O-])c2c1)c1cccnc1
[1]
  MIC: 44.2 µM (≈ 12.5 µg/mL)
[13]
  Stability: Stable
[5]
  selectivity ratio: < 0.9
[2]
  pIC50: 4.51
[14]
  Stability: Stable
[7]
  pIC50: < 4.45
[15]
  Stability: Stable
[16]
  Stability: Stable
[8]
  Selectivity Index: 0.7
[17]
  Stability: Stable
[11]
  pIC50: 4.45

## COc1cc(/C=N/NC(=O)c2no[n+]([O-])c2C)ccc1O
[1]
  MIC: > 85.6 µM
[2]
  pIC50: < 3.40
[6]
  Activity: Non-toxic
[3]
  selectivity ratio: > 235
[9]
  Activity: Non-toxic
[10]
  selectivity ratio: 50
[4]
  pIC50: 5.77

## Cc1c(C(=O)N/N=C/c2cccc(O)c2)no[n+]1[O-]
[1]
  MIC: > 95.4 µM
[2]
  pIC50: < 3.40
[7]
  pIC50: < 4.42
[3]
  selectivity ratio: > 89
[4]
  pIC50: 5.35
[11]
  pIC50: < 3.82

## Cc1nc2ccccn2c1C(=O)N/N=C/c1no[n+]([O-])c1C
[1]
  MIC: > 83.3 µM
[2]
  pIC50: < 3.40
[7]
  pIC50: < 4.48
[3]
  selectivity ratio: > 32
[4]
  pIC50: 4.90
[11]
  pIC50: < 3.82

## Cc1nc2ccccn2c1C(=O)N/N=C/c1c(-c2ccccc2)no[n+]1[O-]
[1]
  MIC: 17.3 µM (≈ 6.27 µg/mL)
[13]
  Stability: Stable
[5]
  selectivity ratio: 62
[2]
  pIC50: 4.25
[19]
  Activity: Non-toxic
[7]
  pIC50: 6.04
[15]
  Stability: Stable
[16]
  Stability: Stable
[8]
  Selectivity Index: 3.2
[17]
  Stability: Stable
[20]
  Activity: Non-toxic
[11]
  pIC50: 5.30
[18]
  selectivity ratio: 12

## O=C(N/N=C/c1c(-c2ccccc2)no[n+]1[O-])c1ccc2c(c1)OCO2
[1]
  MIC: > 71 µM
[13]
  Stability: Stable
[5]
  selectivity ratio: > 5
[2]
  pIC50: 3.79
[14]
  Stability: Stable
[19]
  Activity: Non-toxic
[7]
  pIC50: > 4.51
[15]
  Stability: Stable
[16]
  Stability: Stable
[8]
  Selectivity Index: <2
[17]
  Stability: Stable
[20]
  Activity: Non-toxic
[11]
  pIC50: 4.30
